An excerpt weighted towards active compounds, which were near 1.6% of everything screened.
VLA-4 inh = inhibition in human VLA-4 binding assay, primary screen, VLA-4 allosteric modulator project, MLPCN library, flow cytometry, VLA-4 expressing cells | Integrin alpha-4 (Homo sapiens), P13612 | ligand binding flow cytometry | inhibition, % (about 7 µM as worked out from the volumes in the protocol) | 0.2% of 330,000 active | AID 2557, 2010; in the data active = inhibition above about 50%
Target sequence (P13612 whole entry, looked up): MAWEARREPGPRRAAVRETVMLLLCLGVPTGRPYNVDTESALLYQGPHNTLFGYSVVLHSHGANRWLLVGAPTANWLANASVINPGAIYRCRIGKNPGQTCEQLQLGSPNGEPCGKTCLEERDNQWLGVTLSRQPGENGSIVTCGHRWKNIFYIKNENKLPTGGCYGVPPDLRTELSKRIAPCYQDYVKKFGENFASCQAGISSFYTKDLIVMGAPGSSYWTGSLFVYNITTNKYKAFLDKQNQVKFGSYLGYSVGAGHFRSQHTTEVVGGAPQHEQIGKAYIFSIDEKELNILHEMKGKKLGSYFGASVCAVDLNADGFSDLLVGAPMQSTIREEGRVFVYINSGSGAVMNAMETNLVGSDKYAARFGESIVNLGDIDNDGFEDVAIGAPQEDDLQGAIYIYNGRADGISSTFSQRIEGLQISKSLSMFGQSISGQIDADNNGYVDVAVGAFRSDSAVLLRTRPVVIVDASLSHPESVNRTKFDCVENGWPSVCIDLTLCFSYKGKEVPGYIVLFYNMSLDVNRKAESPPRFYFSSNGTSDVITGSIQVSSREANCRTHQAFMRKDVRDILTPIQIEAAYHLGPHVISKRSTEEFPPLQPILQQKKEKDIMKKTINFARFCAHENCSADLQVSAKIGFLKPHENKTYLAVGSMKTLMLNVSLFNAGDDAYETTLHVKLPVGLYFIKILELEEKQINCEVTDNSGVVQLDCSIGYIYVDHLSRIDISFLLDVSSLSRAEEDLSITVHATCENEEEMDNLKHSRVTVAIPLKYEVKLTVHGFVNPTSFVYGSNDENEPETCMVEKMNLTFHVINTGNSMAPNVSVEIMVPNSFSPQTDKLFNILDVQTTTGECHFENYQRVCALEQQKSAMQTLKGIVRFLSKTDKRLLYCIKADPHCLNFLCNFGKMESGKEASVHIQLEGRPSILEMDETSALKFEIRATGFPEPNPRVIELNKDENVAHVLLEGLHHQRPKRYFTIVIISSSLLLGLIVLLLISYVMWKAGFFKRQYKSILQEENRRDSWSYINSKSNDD
NR2E3 ag-1 = inhibitors of NR2E3-RetCOR corepressor binding, primary screen, NR2E3 agonist project, biochemical, TR-FRET, GST-NR2E3, biotin-RetCOR. Photoreceptor-specific nuclear receptor (Homo sapiens), Q9Y5X4. 1536-well. inhibition of corepressor binding, % at 4.78 µM. 0.12% of 320,000 active. AID 2300, 2010;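 active = percent inhibition above the cutoff of mean plus 3 SD of all tested compounds, set per screening campaign, cut at about 20% in these data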;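 note: 0% = DMSO wells and 100% = biotin wells as full block of FRET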
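Test system – NR2E3–RetCOR corepressor complex · Quantity – NR2E3 fusion 1.35 nM · Buffer or medium – Tris pH 7.5 · Incubation – Compound–protein incubation for 5 h at 4 °C · Technique – TR-FRET, Eu(K)-anti-GST donor, streptavidin-D2 acceptor, ex 340, em 617/671 nm · Evaluation – percent inhibition of 671/617 nm emission ratio versus biotin and DMSO controls · Plate – 1536-well format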
NR2E3 ag-2 = NR2E3 agonists in two-hybrid cells, primary screen, cell-based, luminescence, CHO-S, Gal4-NCOR/VP16-NR2E3; luciferase; 0.35% of 360,000 active; Photoreceptor-specific nuclear receptor (Homo sapiens), Q9Y5X4; inhibition of corepressor binding, % at 3.98 µM;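 active = inhibition above the mean of all tested compounds plus 3 SD, cut at about 70% in these data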;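 note: 0% = DMSO with NR2E3 transfected cells and 100% = cells lacking NR2E3 construct; higher means lower luciferase signal from less NR2E3 corepressor binding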
NR1D1 modulator = modulators of Rev-erb alpha DNA binding, primary screen, biochemical, FITC-DNA, fluorescence polarization, uHTS; Nuclear receptor subfamily 1 group D member 1 (Homo sapiens), P20393; Rev-erbα–FITC-DNA binding, 90 min; activity, % at 10 µM; 0.79% of 370,000 active; AID 1259318, 2017;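 active = activity above about 14%, limit read from the data; passing the limit was not always enough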;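 note: 0% = DMSO wells with 35 nM protein and 100% = DMSO wells with 750 nM protein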
PG9 Ab binder = binders of HIV-1 gp120 antibody PG9, primary screen, biochemical, TR-FRET; AID 624416, 2012; TR-FRET gp120-PG9 antibody binding; 0.43% of 360,000 active; inhibition, % at 6.7 µM; in the data active = inhibition above about 8.5%
Rev-erbA confirm = modulators of Rev-erb alpha DNA binding, confirmation, biochemical, FITC-DNA, fluorescence polarization, single point; shares compounds with NR1D1 modulator; 90 min; activation, % at 25 µM; 61% of 3,000 active;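 active = activation at or above a set limit, or at least 3 SD above the negative control mean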;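 note: 0% = 35 nM protein with DMSO and 100% = 750 nM protein high control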
RORg DNA counter = modulation of RORgamma DNA binding, dose response, counter-screen for Rev-erb alpha modulator project, biochemical, fluorescence polarization, FITC-DNA; shares compounds with NR1D1 modulator; purified RORgamma protein-FITC-DNA binding; IC50, µM; 8% of 910 active;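 active = Compounds whose fitted half-maximal concentration for disrupting protein-DNA binding is below 10 micromolar; the record names Rev-erb in its text, so the target is in doubt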
Starred values were filed as active, the others as inactive; i = inactive; nt = no result given.

SMILES	VLA-4 inh	NR2E3 ag-1	NR2E3 ag-2	NR1D1 modulator	PG9 Ab binder	Rev-erbA confirm	others
COc1ccccc1CNC(=O)CSc1nc(N)c(C#N)c(-c2cccs2)c1C#N	-25	-1	0	35*	1	25*
O=C(CCc1cn(Cc2ccc(F)cc2)c2ccccc12)N1CCOCC1	-8	3	-1	3	-2	nt
CC(=O)[C@@]1(O)Cc2c(O)c3c(c(O)c2[C@H](O[C@H]2C[C@H](N)[C@H](O)[C@H](C)O2)C1)C(=O)c1ccccc1C3=O	nt	nt	14	24*	-6	11*
Cc1ccc(S(=O)(=O)N2CCN(c3ncnc4scc(-c5ccccc5)c34)CC2)cc1	13	nt	-32	-4	-1	nt
Cn1c(N)c(C(=O)CSc2nnc(C3CC3)n2-c2ccccc2)c(=O)[nH]c1=O	-17	nt	-16	-12	-1	nt
CNC(=O)[C@@H]1CC=C[C@@H]2CCN(c3ccccc3)C(=O)[C@@H]21	nt	nt	nt	-1	nt	nt
O=C1/C(=C\c2cc(Cl)c(O)c(Cl)c2)SC(=S)N1Cc1ccccc1	i	nt	26	67*	2	51*	RORg DNA counter=i
CCNC(=O)CCc1nc(-c2ccc(C(C)C)cc2)no1	nt	nt	nt	-6	nt	nt
CC1(Cc2ccccc2C#N)C(=O)Nc2ccc(-c3ccccc3)cc21 (stereo not drawn)	nt	nt	-12	36*	-1	51*	RORg DNA counter=>40
O=S1(=O)c2ccc(Br)cc2OC[C@@H](c2ccccc2)N1Cc1cn(Cc2ccccc2)nn1	nt	nt	nt	0	nt	nt
CCCCOc1ccc(CN(CCO)CCO)cc1[N+](=O)[O-]	11	3	-17	8	2	nt
CNc1ncn(-c2c(C)cccc2C)c(=O)n1	nt	nt	nt	7	-1	nt
CCC[C@@H]1C[C@@H](C(=O)N[C@H]([C@H]2O[C@H](SC)[C@H](O)[C@@H](O)[C@H]2O)[C@H](C)O)N(C)C1	nt	nt	nt	-4	nt	nt
COc1ccc(-n2nc3c(N4CCC(C(=O)NCc5cccc(C)c5)CC4)nnc(C)c3c2C)cc1	17	-70	0	5	-4	nt
Cn1c(SCC(=O)Nc2cccc(F)c2)nnc1-c1cc2ccccc2o1	1	-64	-15	75*	2	102*	RORg DNA counter=>40
CCc1ccc([C@@H]2C[C@H]3CN(Cc4ccccc4OC)C(=O)[C@]34CCCN24)cc1	-2	0	-30	53*	-2	3
CC(C)COC(=O)c1ccc(N)cc1	nt	nt	nt	-1	nt	nt
CCOC(=O)c1c(-c2ccccc2)csc1NC(=O)c1cccc(N2C(=O)CCC2=O)c1	-3	1	-12	26*	1	9
S=c1[nH]nc(-c2n[nH]c3c2CCC3)n1N=Cc1cccs1	nt	nt	nt	3	nt	nt
C[C@H](NS(=O)(=O)c1ccc([N+](=O)[O-])cc1)C(=O)NCCNC(=O)[C@@H](C)NS(=O)(=O)c1ccc([N+](=O)[O-])cc1	nt	nt	nt	-2	nt	nt
N#Cc1c(NC(=O)c2ccccc2)sc2c1CCCCC2	16	2	-98	-9	0	nt
O=C(Nc1cccc(Br)c1)c1cc(S(=O)(=O)N2CCOCC2)cs1	-23	0	-5	30*	-1	5
CC(C)(C)N1Cc2nnn(CC3CCCCC3)c2-c2cc(F)ccc2S1(=O)=O	nt	nt	nt	-1	nt	nt
COc1ccc(OC)c2c1sc(=NC(=O)C1COc3ccccc3O1)n2C (stereo not drawn)	-5	2	-13	29*	-1	21*
O=C(CSc1nc(-c2ccco2)cc(C(F)(F)F)n1)NC1CCCCCCC1	-9	-6	8	25*	1	14
SMILES	VLA-4 inh	NR2E3 ag-1	NR2E3 ag-2	NR1D1 modulator	PG9 Ab binder	Rev-erbA confirm	others
CCCc1cc(=O)oc2cc(OCC(=O)N3CCc4ccccc43)ccc12	6	3	-5	21*	2	8
COc1ccc2cc(C#N)c(SCC(=O)N3CC(=O)Nc4ccccc43)nc2c1	-15	1	-15	nt	nt	nt
Cc1nn(-c2ccc(Cl)cc2)c(=O)c2ccccc12	-17	0	-61	4	-1	nt
COCCn1c(C)cc(C(=O)CSc2ccc(NC(C)=O)cc2)c1C	-10	-3	-32	-3	0	nt
Cc1ccc(NC(=O)c2sc(Cl)nc2-c2ccccc2)cc1C	20	-1	-18	53*	3	38*	RORg DNA counter=>40
O=C(CCc1c[nH]c2ccccc12)NCCc1ccc(Cl)cc1	20	2	-6	37*	-1	36*	RORg DNA counter=>40
O=C(Nc1ccc2nn(-c3ccccc3)nc2c1)c1ccc(Br)o1	17	-11	-38	37*	-11	26*
CCc1cc(=O)oc2c(C)c(OCC(=O)NCc3ccccn3)ccc12	2	-1	12	30*	0	23*
COc1ccc(C)c2sc(=NC(=O)C(C)C)n(C)c12	14	3	9	158*	1	11*
COc1ccc(S(=O)(=O)N2CCCCCC2)cc1C(=O)Nc1ccccn1	-26	-6	4	46*	0	15
Cc1ccccc1C(=O)NCCCCc1ccccc1	24	1	0	0	-2	nt
COc1ccc(-n2c(SCC(=O)Nc3ccc4c(c3)OCO4)nc3ccccc3c2=O)cc1	-10	3	-3	2	-3	nt
C[C@H]1CCC[C@]2(O[C@H](CCO)C[C@H](O)[C@H]2O)O1	1	0	-1	-1	0	nt
CCCCNC(=O)c1cc2nc3c(c(C(F)(F)F)n2n1)CCc1ccccc1-3	9	0	-6	30*	0	7
N#Cc1c(-c2ccccc2F)cc(C2CC2)nc1SCC(=O)c1cccs1	-22	-2	-17	40*	-5	28*
CC(C)(C)c1ccc(SC2=C[C@@]3(O)CC[C@@H](O)[C@@](Sc4ccc(C(C)(C)C)cc4)(C2=O)[C@H]3O)cc1	nt	nt	31	33*	-13	21*
Cc1ccc(-c2cc(-c3nnc(SCC(=O)N4CCOCC4)n3N)[nH]n2)cc1	nt	nt	nt	-9	nt	nt

Bioassay records: PubChem BioAssay, several laboratories
